Test [1] concerns P. phaseolicola (GSPB 2828). The test is described as follows: Agar diffusion method, zone of inhibition. In kind it is cell-based, Pseudomonas phaseolicola. Particulars: for zone of inhibition at 10 µg/mL / zone of inhibition at 15 µg/mL: Pseudomonas, 24 h, read-out: Diameter of zone inhibition; for Diameter of zone inhibition: P. phaseolicola (GSPB 2828), 15 μg mL^−1, 24 h, average of triplicate. In a few lines:
(§1)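 Bacterial strains were tested by agar diffusion on nutrient agar (peptone 5 and meat extract 3 g L⁻¹ in distilled water, pH 7.0, 2% agar, autoclaved 121 °C for 20 min). Each test compound (1 mg) was dissolved in 1 mL DMSO and made up to 10 mL with sterile water (100 μg mL⁻¹ stock). The solution was placed in the agar, and inhibition zones were measured after 24 h incubation. Values are the mean of triplicate readings.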
A general note: Agar diffusion results depend on both activity and mobility in agar.

The next test has as its system S. pyogenes (ATCC 19615). The test is described as follows: Agar diffusion method, zone of inhibition. In kind it is cell-based, Streptococcus pyogenes. The following applies: Streptococcus pyogenes, ATCC19615, 24 h, read-out: Diameter of zone inhibition.
The test system of a further test is Gram-positive bacteria. The test is described as follows: Agar diffusion method. Format: cell-based, S. aureus (ATCC 25923) and S. pyogenes (ATCC 19615). The following applies: summary of Table 1. In a few lines:
as §1

For test [2], the system named is MRSA1 (methicillin resistant S. aureus). The experiment in a line: Zone of inhibition against MDR clinical isolate. In kind it is cell-based. Particulars: for zone of inhibition at 15 µg/mL: Staphylococcus aureus, read-out: Diameter of zone inhibition; for Diameter of zone inhibition: MRSA1 clinical isolate, 15 μg mL^−1.
The test system of a further test is C. albicans. The test is described as follows: Agar diffusion method, zone of inhibition. Particulars: for zone of inhibition at 10 µg/mL / zone of inhibition at 15 µg/mL: Candida albicans, 24 h, read-out: Diameter of zone inhibition; for Diameter of zone inhibition: C. albicans, average of triplicate. Format: cell-based, Candida albicans. In a few lines:
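For agar diffusion against C. albicans, each test compound (1 mg) was dissolved in 1 mL DMSO and diluted to 10 mL with sterile water (100 μg mL⁻¹ stock). The solution was placed in the agar, and the inhibition zone diameter was read after 24 h. Values are the average of triplicate readings.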

The test system of test [3] is K. pneumoniae (MDR clinical isolate). The test is described as follows: Zone of inhibition against MDR clinical isolate. Format: cell-based. The following applies: for zone of inhibition at 15 µg/mL: Klebsiella pneumoniae, read-out: Diameter of zone inhibition; for Diameter of zone inhibition: MDR K. pneumoniae clinical isolate, 15 μg mL^−1.
For test [4], the system named is MRSA1 (methicillin resistant S. aureus). The experiment in a line: Minimal inhibitory concentration. In kind it is cell-based. Particulars: for SI (selectivity index, CC50/MIC): MRSA1 vs VERO cells. In a few lines: (§2)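 Broth microdilution against MDR clinical isolates: 80 μl Mueller–Hinton broth plus 20 μl tween 80 received 100 μl test compound, then two-fold serial dilution. Each well was inoculated with 100 μl of 0.5 McFarland suspension ([…]) and incubated covered at 35 ± 2 °C for 24 h. MIC is the lowest concentration inhibiting growth.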

The test system of the next test is S. aureus (ATCC 25923). The test is described as follows: Agar diffusion method, zone of inhibition. In kind it is cell-based, Staphylococcus aureus. The following applies: for zone of inhibition at 10 µg/mL / zone of inhibition at 15 µg/mL: Staphylococcus aureus, ATCC25923, 24 h, read-out: Diameter of zone inhibition; for Diameter of zone inhibition: S. aureus (ATCC 25923), 15 μg mL^−1, 24 h, average of triplicate. In a few lines: as §1

Test [5] relates to K. pneumoniae (MDR clinical isolate). The experiment in a line: Minimal inhibitory concentration. In kind it is cell-based. Particulars: for SI (selectivity index, CC50/MIC): K. pneumoniae vs VERO cells; for MIC: K. pneumoniae, Table 4. In a few lines:
as §2

In the next test the test system is Gram-negative bacteria. The test is described as follows: Agar diffusion method. Format: cell-based, P. phaseolicola (GSPB 2828) and P. fluorescens (S 97). Particulars: summary of Table 1. In a few lines: as §1
The next test relates to P. fluorescens (S 97). The experiment in a line: Agar diffusion method, zone of inhibition. Format: cell-based, Pseudomonas fluorescens. The following applies: for zone of inhibition at 15 µg/mL / zone of inhibition at 10 µg/mL: Pseudomonas fluorescens, 24 h, read-out: Diameter of zone inhibition; for Diameter of zone inhibition: P. fluorescens (S 97), average of triplicate. In a few lines:
as §1

The subject of test [6] is MRSA1 (methicillin resistant S. aureus). The test is described as follows: Minimum bactericidal concentration. Format: cell-based. Particulars: MRSA; >4 = bacteriostatic.
Setting [7] is: MRSA1 clinical isolate, Table 2.

In brackets after ≈: the same amount, converted by molar mass.

The results in this text go back to paper PMC8693849 (RSC Advances, 2021).

The term zone of inhibition denotes the extent of the growth-free halo in a diffusion test. In general, MIC refers to the lowest concentration found to suppress growth. A higher MIC goes with a need for much substance.

As for `CC(=O)C1=C(C)N2NC(C)(c3ccccc3O)N(C(Cc3c[nH]c4ccccc34)C(=O)O)C2=NC1c1ccc(Cl)cc1` (stereo not shown) [Compound 2d, 2-(6-Acetyl-5-(4-chlorophenyl)-2-(2-hydroxyphenyl)-2,7-dimethyl-1,2-dihydro-[1,2,4]triazolo[1,5-a]pyrimidin-3(5H)-yl)-3-(1H-indol-3-yl)propanoic acid], the zone of inhibition at 10 µg/mL in test [1] was found to be 12 mm; in the test on S. pyogenes (ATCC 19615) it was 20 mm; with C. albicans it was 9 mm; with S. aureus (ATCC 25923), 20 mm. In addition, the zone of inhibition at 15 µg/mL was 22 mm in test [1], 28 mm in test [2], 12 mm with C. albicans and 6 mm in test [3]. Further, the “Activity against Gram-positive bacteria” value with Gram-positive bacteria is listed as “active”. Also, the MIC in test [4] (MRSA1, Table 4) was 25 µg/mL (≈ 42.8 µM); in [4] (Staphylococcus aureus), 25 µg/mL (≈ 42.8 µM). The “SI (selectivity index, CC50/MIC)” value in test [4] was 20.

For the compound `CC(C(=O)O)N1c2nc(-c3ccc(Cl)cc3)c(C#N)c(=O)n2NC1(C)c1ccccc1O` (stereo not shown) [Compound 9b, 2-(5-(4-Chlorophenyl)-6-cyano-2-(2-hydroxyphenyl)-2-methyl-7-oxo-1,2-dihydro-[1,2,4]triazolo[1,5-a]pyrimidin-3(7H)-yl)propanoic acid], in [5], the “SI (selectivity index, CC50/MIC)” value stood at 10. Also, in [5], the MIC stood at 25 µg/mL (≈ 55.3 µM). For the same compound, the “Activity against Gram-negative bacteria” value in the test on Gram-negative bacteria is “active”. In addition, the zone of inhibition at 10 µg/mL in [1] came out at 19 mm; in the test with C. albicans, 6 mm; in the test on S. aureus (ATCC 25923), 15 mm. Also, the zone of inhibition at 15 µg/mL with S. pyogenes (ATCC 19615) was 25 mm; in test [2] it was 7 mm; in the test with C. albicans, 8 mm; in the test with P. fluorescens (S 97), 28 mm; in test [3], 29 mm; in the test on S. aureus (ATCC 25923), 26 mm.

As to “2-(5-(4-Chlorophenyl)-6-cyano-2-(2-hydroxyphenyl)-7-imino-1,2-dihydro-[1,2,4]triazolo[1,5-a]pyrimidin-3(7H)-yl)-3-(1H-indol-3-yl)propanoic acid [Compound 8c]”, the “Diameter of zone inhibition” value in [1] was 24 mm; in [2], 28 mm; with C. albicans (10 μg mL^−1, 24 h) it was 8 mm; in the test on C. albicans (15 μg mL^−1, 24 h), 11 mm; with P. fluorescens (S 97) (10 μg mL^−1, 24 h) it was 13 mm; in the test on P. fluorescens (S 97) (15 μg mL^−1, 24 h) it was 23 mm. The “Diameter of zone inhibition” value was 12 mm in test [3] and 30 mm with S. aureus (ATCC 25923). Further, in the test on Gram-positive bacteria, the “Activity against Gram-positive bacteria” value is listed as “active”. Also, the MIC in [4] (setting [7]) worked out at 50 µg/mL.

Take `CC(=O)C1=C(C)N2NC(c3ccccc3O)N(C(Cc3c[nH]c4ccccc34)C(=O)O)C2=NC1c1ccc(Cl)cc1` (stereo not shown) [Compound 2c, 2-(6-Acetyl-5-(4-chlorophenyl)-2-(2-hydroxyphenyl)-7-methyl-1,2-dihydro-[1,2,4]triazolo[1,5-a]pyrimidin-3(5H)-yl)-3-(1H-indol-3-yl)propanoic acid]: the zone of inhibition at 10 µg/mL was 11 mm in test [1], 6 mm in the test with C. albicans and 12 mm in the test with P. fluorescens (S 97). For the same compound, the zone of inhibition at 15 µg/mL stood at 23 mm in [1]; 26 mm in test [2]; 9 mm in the test on C. albicans; 22 mm with P. fluorescens (S 97); 8 mm in [3]. In addition, the “Activity against Gram-positive bacteria” value in the test on Gram-positive bacteria is reported as “active”. The MIC in [4] (MRSA1, Table 4) was found to be 25 µg/mL (≈ 43.9 µM); in test [4] (Staphylococcus aureus), 25 µg/mL (≈ 43.9 µM). In addition, the “SI (selectivity index, CC50/MIC)” value in test [4] is reported as 10.

Consider `N#Cc1c(-c2ccc(Cl)cc2)nc2n(c1=O)NC(c1ccccc1O)N2C(Cc1c[nH]c2ccccc12)C(=O)O` (stereo not shown) [Compound 9c, 2-(5-(4-Chlorophenyl)-6-cyano-2-(2-hydroxyphenyl)-7-oxo-1,2-dihydro-[1,2,4]triazolo[1,5-a]pyrimidin-3(7H)-yl)-3-(1H-indol-3-yl)propanoic acid], for which the zone of inhibition at 10 µg/mL was determined as 10 mm in [1], 19 mm with S. pyogenes (ATCC 19615), 9 mm in the test on C. albicans and 11 mm in the test on P. fluorescens (S 97). Moreover, the zone of inhibition at 15 µg/mL in [1] amounted to 22 mm; in test [2], 27 mm; in the test with C. albicans, 11 mm; with P. fluorescens (S 97), 20 mm; in test [3], 13 mm. For the same compound, the “Activity against Gram-positive bacteria” value with Gram-positive bacteria is recorded as “active”. In addition, the MIC in [4] (MRSA1, Table 4) was found to be 25 µg/mL (≈ 45.2 µM); in [4] (Staphylococcus aureus), 25 µg/mL (≈ 45.2 µM). Besides, the “SI (selectivity index, CC50/MIC)” value in [4] is 10.

Take “2-(5-(4-Chlorophenyl)-6-cyano-2-(2-hydroxyphenyl)-7-imino-2-methyl-1,2-dihydro-[1,2,4]triazolo[1,5-a]pyrimidin-3(7H)-yl)-3-(1H-indol-3-yl)propanoic acid [Compound 8d]”: the “Diameter of zone inhibition” value in test [1] came to 24 mm; in [2], 25 mm; in the test with C. albicans (10 μg mL^−1, 24 h) it was 6 mm; in the test with C. albicans (15 μg mL^−1, 24 h) it was 7 mm; in the test on P. fluorescens (S 97) (10 μg mL^−1, 24 h), 12 mm; with P. fluorescens (S 97) (15 μg mL^−1, 24 h), 22 mm. For the same compound, the “Diameter of zone inhibition” value in test [3] is recorded as 10 mm; in the test with S. aureus (ATCC 25923) it was 29 mm. The “Activity against Gram-positive bacteria” value in the test on Gram-positive bacteria is recorded as “active”. The compound further gave an MIC in test [4] (setting [7]) of 50 µg/mL.

In the case of `CCOC(=O)C1=C(C)N2NC(c3ccccc3O)N(C(Cc3c[nH]c4ccccc34)C(=O)O)C2=NC1c1ccc(Cl)cc1` (stereo not shown) [Compound 3c, 2-(5-(4-Chlorophenyl)-6-(ethoxycarbonyl)-2-(2-hydroxyphenyl)-7-methyl-1,2-dihydro-[1,2,4]triazolo[1,5-a]pyrimidin-3(5H)-yl)-3-(1H-indol-3-yl)propanoic acid], the zone of inhibition at 10 µg/mL in test [1] was 10 mm; in the test on C. albicans, 6 mm; with P. fluorescens (S 97), 8 mm. The “Activity against Gram-positive bacteria” value in the test with Gram-positive bacteria is “active”. The zone of inhibition at 15 µg/mL in [2] amounted to 24 mm; with C. albicans it was 7 mm; in the test on P. fluorescens (S 97), 23 mm; in test [3], 9 mm. Also, the “Activity against methicillin resistant S. aureus” value in test [4] (MDR clinical isolate, Table 2) is given as “remarkable activity”. Besides, the MIC was found to be 12.5 µg/mL (≈ 20.8 µM) in test [4] (MRSA1, Table 3) and 12.5 µg/mL (≈ 20.8 µM) in [4] (Staphylococcus aureus). In [4], the “SI (selectivity index, CC50/MIC)” value is listed as 20. Also, the “MIC index (MBC/MIC)” value in test [6] is more than 4.

As to `CC(C(=O)O)N1c2nc(-c3ccc(Cl)cc3)c(C#N)c(=O)n2NC1c1ccccc1O` (stereo not shown) [Compound 9a, 2-(5-(4-Chlorophenyl)-6-cyano-2-(2-hydroxyphenyl)-7-oxo-1,2-dihydro-[1,2,4]triazolo[1,5-a]pyrimidin-3(7H)-yl)propanoic acid], in [5], the “SI (selectivity index, CC50/MIC)” value is 20. For the same compound, the MIC in test [5] turned out to be 25 µg/mL (≈ 57.1 µM). The “Activity against Gram-negative bacteria” value in the test on Gram-negative bacteria is on record as “active”. The zone of inhibition at 15 µg/mL was 30 mm in [1]; 27 mm in the test with S. pyogenes (ATCC 19615); 5 mm in test [2]; 9 mm in the test with C. albicans; 30 mm with P. fluorescens (S 97); 27 mm in test [3]. For the same compound, the zone of inhibition at 15 µg/mL with S. aureus (ATCC 25923) stood at 26 mm. Moreover, the zone of inhibition at 10 µg/mL with S. pyogenes (ATCC 19615) was determined as 12 mm; in the test with C. albicans, 6 mm.
